An excerpt weighted towards active compounds, which were near 3.8% of everything screened.
MrgX1 agonist: agonists of human MrgX1 receptor, primary screen, HEK293 cells, Fluo-4 calcium flux; Fluo-4 calcium fluorescence, agonist mode; stronger effect = higher value; 310,000 tested, 0.44% active; B-score at 10 µM; AID 588627, 2011; Mas-related G-protein coupled receptor member X1 (Homo sapiens), Q96LB2;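 active means calcium response B-score plate-corrected fluorescence ratio at least 3 library SD, with starting fluorescence B-score inside 5 SD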
Target sequence (Q96LB2 whole entry, looked up): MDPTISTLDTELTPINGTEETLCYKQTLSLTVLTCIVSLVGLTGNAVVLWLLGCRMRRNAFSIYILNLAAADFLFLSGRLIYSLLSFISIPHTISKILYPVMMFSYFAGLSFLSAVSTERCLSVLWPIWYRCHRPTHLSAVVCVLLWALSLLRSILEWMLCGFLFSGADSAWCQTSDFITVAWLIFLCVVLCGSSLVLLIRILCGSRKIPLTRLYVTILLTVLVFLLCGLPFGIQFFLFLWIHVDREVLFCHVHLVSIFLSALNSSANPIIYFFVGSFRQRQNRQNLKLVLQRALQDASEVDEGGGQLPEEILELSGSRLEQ
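Assay system: stable human MrgX1 HEK293 cell line. Quantity: 15,000 cells per well. Schedule: cells plated overnight, dye loaded 0.5 h 37 °C, 0.5 h room temperature. Detection: Fluo-4 NW calcium-flux fluorescence, kinetic read. Read-out basis: peak-minus-minimum fluorescence over baseline, converted to B scores. Control set: positive and negative control wells on each plate.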
Lipid droplet: inhibitors of hepatocyte lipid droplet formation, primary screen, imaging, high-throughput imaging, BODIPY stain; 240,000 tested, 0.4% active; AML12 mouse hepatocytes, oleate lipid droplets; AID 1656, 2009; inhibition, % at 6.5 µM;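 active means lipid droplet intensity inhibited by at least 50%, with more than 500 cells counted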
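Test system: AML12 mouse liver cells; schedule: overnight exposure; technique: high-content imaging of BODIPY-stained droplets and DAPI nuclei; read-out: % inhibition of corrected integrated BODIPY droplet signal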
MrgX1 PAM: positive allosteric modulators of MrgX1, primary screen, HEK293 cells, Fluo-4 calcium flux | 310,000 tested, 0.63% active | B-score at 10 µM | FDSS; stronger effect = higher value;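 active means plate-corrected calcium response at least 3 library SD above typical, normal starting fluorescence, not activating the receptor alone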;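 further: compound read alongside a low EC10 to EC30 dose of BAM8-22 agonist; peak minus trough fluorescence over baseline measured at the second addition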
MrgX1 antagonist: antagonists of human MrgX1 receptor, primary screen, HEK293 cells, Fluo-4 calcium flux; B-score at 10 µM; BAM8-22 antagonism; stronger effect = lower value; 310,000 tested, 1.3% active; Mas-related G-protein coupled receptor member X1 (Homo sapiens), Q96LB2;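 active means calcium-response B-score plate-corrected more than 3 library SD below zero, starting fluorescence within 5 deviations, no agonist response on first addition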;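 further: peak minus trough fluorescence over baseline after final BAM8-22 challenge near maximal dose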
RGS4 block: RGS4 inhibitors, primary screen, cell-based, HEK293 M3R inducible RGS4, calcium flux. B-score at 10 µM. 310,000 tested, 0.45% active. Fluo-4 calcium flux; stronger effect = higher value; triggered by carbachol at its EC20;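 active means B-score, a plate-corrected calcium signal, over three deviations above library mean, with baseline fluorescence within five deviations of library mean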;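 further: RGS4 expression induced by doxycycline in cells with stable M3 receptor; B-score is computed from the integrated fluorescence ratio over baseline after carbachol; higher B-score means a larger calcium signal and so more RGS4 inhibition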
Target sequence (P49798 whole entry, looked up): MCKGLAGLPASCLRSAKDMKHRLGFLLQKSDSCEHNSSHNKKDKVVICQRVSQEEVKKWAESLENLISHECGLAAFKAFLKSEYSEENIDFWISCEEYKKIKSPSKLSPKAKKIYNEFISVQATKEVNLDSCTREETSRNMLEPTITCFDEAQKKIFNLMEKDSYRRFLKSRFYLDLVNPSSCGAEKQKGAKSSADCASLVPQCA
RGS4 pot: RGS4 potentiators or activators, primary screen, cell-based, HEK293 M3R inducible RGS4, calcium flux; 310,000 tested, 0.92% active; B-score at 10 µM; carbachol calcium flux Fluo4; stronger effect = lower value; AID 463111, 2010;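 active means B-score of the integrated calcium signal more than 4 SD below the library mean, with starting fluorescence not abnormally high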;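 further: negative B-score means reduced calcium response which marks RGS4 activation or potentiation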
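test system = M3R-expressing HEK293 line, RGS4 induced by doxycycline | probe or stimulus = carbachol at ECmax as muscarinic agonist stimulus | timing = dye loading 30 min 37 °C, buffer rest 30 min RT | signal = calcium dye Fluo4 fluorescence | evaluation = B score from integrated fluorescence ratio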
Active calls of the source: *; i = inactive; nt = no result given.

SMILES	MrgX1 agonist	Lipid droplet	MrgX1 PAM	MrgX1 antagonist	RGS4 block	RGS4 pot
COC(=O)c1cc(-c2ccccc2)n(CCN)c1C	i	nt	i	i	i	i
COc1ccc(S(=O)(=O)/N=C2/NC(=O)/C(=C/c3ccco3)S2)cc1	i	-4	7.5*	i	i	i
COC(=O)c1ccc(-c2noc(CN(Cc3nccn3C)C(C)C)n2)cc1	i	3	i	i	i	-7.5*
CCNC(=O)NC(=O)C(C)OC(=O)c1ccc(SC)cc1OC (configuration not stated)	i	0	i	i	i	i
O=C(CN1C(=O)COc2ccc(Cl)cc21)NC1CC1	i	10	i	i	i	i
COc1ccc(-c2csc3ncnc(N4CCN(S(=O)(=O)c5ccc(C)cc5)CC4)c23)cc1	i	nt	i	i	i	-7.5*
CCOc1ccc(NS(=O)(=O)c2ccc(C(=O)NCC3(N4CCCCC4)CCCCC3)cc2)cc1	i	-9	i	-5.6*	i	i
COc1ccc(-c2nc3ccccc3nc2-c2ccc(OC)cc2)cc1	i	1	i	i	i	-7*
CCOC(=O)C1CCN(C(=O)C2CCN(c3nc4ccc(OC)cc4s3)CC2)CC1	i	nt	i	-5.5*	i	i
CCN(CC)c1ccc(-c2nn3c(-c4n[nH]c5c4CCC5)nnc3s2)cc1	i	nt	i	-12*	i	-7.2*
NC(=O)CN1C(=O)C(O)(CC(=O)/C=C\c2ccc3c(c2)OCO3)c2ccccc21 (configuration not stated)	i	-10	i	i	i	i
CC(=Nc1ccc(Br)cc1)c1sc2ccccc2c1O	i	6	i	i	i	i
CCN(CC)S(=O)(=O)c1ccc(-n2cnc3cc(C)c(C)cc32)nc1	i	4	i	i	i	i
COc1ccc(Cl)cc1C(=O)NNC(=O)c1csc(N2CCOCC2)n1	i	nt	i	i	i	i
Cc1cc(-c2nnc3n2N=C(c2ccc(F)cc2)CS3)n[nH]1	i	9	i	i	i	i
Cc1ccc(OCC(=O)N2CCc3ccccc3C2)cc1	i	6	i	i	i	i
O=C(CS(=O)(=O)c1ccccc1)c1cc2ccccc2oc1=O	i	-12	i	i	i	i
COc1ccccc1OCCC(=O)OCC(=O)NC(C)c1ccccc1 (configuration not stated)	i	-39	i	-6.1*	i	i
COCCN(C(=O)Cc1cccs1)C(C(=O)NCc1ccc(OC)cc1)c1ccc(C(C)C)cc1 (configuration not stated)	i	-3	i	i	i	-7*
COc1cccc(/C=N/Nc2nc3ccccc3n3cnnc23)c1O	i	2	i	i	i	-7.1*
Cc1ccc(Cl)cc1N1CCN(C(=O)c2cn(C)c(=O)c3c2c2ccccc2n3C)CC1	i	-31	i	i	i	i
CC(C)CN=Cc1c(O)c([N+](=O)[O-])cc2oc3c(c12)CCCC3	i	-6	i	-6.2*	i	i
Cn1cccc1CC(=O)N/N=C/c1ccc(Cl)cc1	i	-5	11*	i	i	i
O=C1NC2(CCCc3ccccc32)C(=O)N1CCOc1ccc(Br)cc1 (configuration not stated)	i	13	i	i	i	i
O=C(Nc1cccnc1)c1ccc(NS(=O)(=O)c2cccc([N+](=O)[O-])c2)cc1	i	-10	14*	i	i	i
SMILES	MrgX1 agonist	Lipid droplet	MrgX1 PAM	MrgX1 antagonist	RGS4 block	RGS4 pot
CC(C)[C@H](NC(=O)N1c2ccccc2NC(=O)[C@@H]1C(C)C)C(=O)N1CCC[C@H]1C(=O)O	i	1	i	i	i	i
COCc1cc(C)nc(SCc2ccc(Cl)cc2)c1C#N	i	-26	i	i	i	-7.6*
Clc1ccccc1N/N=C/c1ccc2c(c1)OCO2	i	6	i	i	i	i
Cc1cc2oc(=O)cc(CN3CCc4ccccc43)c2cc1Cl	54*	nt	i	i	i	i
COc1ccc(-c2ccc(=O)n(Cc3cccc(Cl)c3)n2)cc1	i	5	7.9*	i	i	i
CCOC(=O)C1=C(C)N=c2s/c(=C3\C(=O)Nc4ccccc43)c(=O)n2C1c1ccc2c(c1)OCO2 (configuration not stated)	i	59*	i	i	i	i
CN1CCN(C(c2cccnc2)c2ccc3cccnc3c2O)CC1 (configuration not stated)	i	0	i	i	i	i
Cc1cc(-c2ccc3ccccc3c2)n2ncnc2n1	i	-7	i	i	i	i
O=C(Cc1cccs1)NNC(=S)NC(=O)c1ccc(F)c(F)c1	61*	-1	i	i	i	i
Cc1nn(-c2ccccc2)c(Cl)c1/C=N/NC(N)=O	i	-3	i	i	i	i
COc1cccc(/C=N/NC(=O)c2ccoc2C)c1	i	1	i	i	i	-8.5*
COc1cc(C(=O)N/N=C/c2ccc(OC(=O)c3ccccc3Cl)cc2)ccc1O	i	11	i	i	i	-11*
O=CN/N=C/c1c(O)ccc2ccccc12	i	16	i	-5*	i	i
O=C(O)c1ccccc1C(=O)N1N=C(c2ccccc2)CC1c1ccccc1O (configuration not stated)	i	-5	i	i	i	i
Nc1c(C(=O)OCC2CCCO2)c2nc3ccccc3nc2n1C1CCCC1 (configuration not stated)	i	1	i	i	i	i
COc1ccccc1OCCn1cc(C(=O)c2ccco2)c2ccccc21	i	nt	i	i	i	-7.4*
Cc1cccc(N(CC(=O)NCCC2=CCCCC2)S(C)(=O)=O)c1C	i	-2	i	i	nt	nt

Screening results: PubChem, several laboratories
